Measured values as given in ChEMBL document CHEMBL1649122, “Abc1p is a multidrug efflux transporter that tips the balance in favor of innate azole resistance in Candida krusei” (2009).
Values after ≈ are worked out from the molar mass of the structure shown. Active and inactive are the calls of the source. No cut-off for these calls is given here.

Columns and labels:
[1] = target: ATP binding cassette transporter Abc1p (Issatchenkia orientalis) (UniProt Q09GQ4); test: Inhibition of Candida krusei ABC1 expressed in Saccharomyces cerevisiae isolate ADdelta at 0.36 nM; settings: Pichia kudriavzevii
Method in brief: (§1)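 Agarose disk-diffusion test of S. cerevisiae AD overexpressing C. krusei Abc1p, with the parent AD strain as comparison. Cells were pregrown from YPD overnight into CSM to mid-log at 30°C. They were seeded at OD600 0.008 in CSM with 0.6% agarose, overlaid on CSM agar (pH 7.0). Paper disks carrying set nmol amounts of xenobiotic were applied, and plates were incubated at 30°C for 48 h before reading growth inhibition zones.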

[2] = system: Pichia kudriavzevii; test: Antimicrobial activity against Candida krusei B2399 after 48 hrs by CLSI method; format: functional; settings: B2399, 48 h
Method in brief: (§2)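 Azole MICs were determined by the CLSI M27-A2 broth microdilution reference method. They were interpreted against the CLSI breakpoints. Strains were maintained in YPD medium (1% yeast extract, 2% peptone, 2% glucose).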

[3] = system: Saccharomyces cerevisiae; test: Antimicrobial activity against Saccharomyces cerevisiae isolate AD overexpressing Candida krusei ERG11C after 48 hrs by liquid microdilution assay; format: functional
Method in brief: (§3)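 Liquid broth microdilution susceptibility assay in CSM medium at pH 7.0, which was also the medium used for the expression studies. Fungal strains were maintained in YPD. The S. cerevisiae test strains carry C. krusei ABC1 or fungal ERG11 alleles integrated at the chromosomal PDR5 locus.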

[4] = target: ATP binding cassette transporter Abc1p (Issatchenkia orientalis) (UniProt Q09GQ4); test: Inhibition of Candida krusei […] expressed in Saccharomyces cerevisiae isolate ADdelta assessed as fractional inhibitory concentration index at 2.5 ug/ml after 48 hrs by checkerboard susceptibility assay; settings: Pichia kudriavzevii
Method in brief: (§4)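 Checkerboard susceptibility assay combining the Abc1p inhibitor with FLC or ITC. MICs were determined at various inhibitor concentrations. The fractional inhibitory concentration index was calculated for each combination.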

[5] = system: Saccharomyces cerevisiae; test: Fold resistant, ratio of MIC for Saccharomyces cerevisiae isolate ADdelta overexpressing Candida krusei ERG11g to MIC for Saccharomyces cerevisiae isolate ADdelta overexpressing Abc1p; format: functional
Method in brief: (§5)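 Fold resistance is the ratio of azole MICs between S. cerevisiae overexpressing strains. The MICs were measured by liquid broth microdilution in CSM medium at pH 7.0. The ERG11 or ABC1 constructs are integrated at the PDR5 locus.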

[6] = system: Pichia kudriavzevii; test: Antimicrobial activity against Candida krusei NZCDC 89.221 after 48 hrs by CLSI method; format: functional; method in brief: as §2
[7] = system: Pichia kudriavzevii; test: Antimicrobial activity against Candida krusei IFO0011 after 48 hrs by CLSI method; format: functional; settings: IFO0011, 48 h; method in brief: as §2
[8] = system: Saccharomyces cerevisiae; test: Fold resistant, ratio of MIC for Saccharomyces cerevisiae isolate ADdelta overexpressing Candida krusei ERG11C to MIC for Saccharomyces cerevisiae isolate ADdelta overexpressing Abc1p; format: functional; method in brief: as §5
[9] = system: Pichia kudriavzevii; test: Antimicrobial activity against Candida krusei NZCDC 89.102 after 48 hrs by liquid microdilution assay; format: functional; settings: NZCDC 89.102, 48 h; method in brief: as §3
[10] = target: ATP binding cassette transporter Abc1p (Issatchenkia orientalis) (UniProt Q09GQ4); test: Inhibition of Candida krusei B2399 Abc1p assessed as fractional inhibitory concentration index at 2.5 ug/ml after 48 hrs by checkerboard susceptibility assay; settings: Pichia kudriavzevii; method in brief: as §4
[11] = system: Pichia kudriavzevii; test: Antimicrobial activity against Candida krusei B2399 after 48 hrs by liquid microdilution assay; format: functional; settings: B2399, 48 h; method in brief: as §3
[12] = system: Saccharomyces cerevisiae; test: Antimicrobial activity against Saccharomyces cerevisiae isolate ADdelta overexpressing Candida albicans ERG11A after 48 hrs by liquid microdilution assay; format: functional; method in brief: as §3
[13] = system: Pichia kudriavzevii; test: Antimicrobial activity against Candida krusei NZCDC 89.221 after 48 hrs by liquid microdilution assay; format: functional; settings: NZCDC 89.221, 48 h; method in brief: as §3
[14] = system: Pichia kudriavzevii; test: Antimicrobial activity against Candida krusei NZCDC 90.147 after 48 hrs by liquid microdilution assay; format: functional; settings: NZCDC 90.147, 48 h; method in brief: as §3
[15] = system: Pichia kudriavzevii; test: Antimicrobial activity against Candida krusei NZCDC 89.021 after 48 hrs by liquid microdilution assay; format: functional; settings: NZCDC 89.021, 48 h; method in brief: as §3
[16] = system: Pichia kudriavzevii; test: Increase in ERG11 mRNA expression in Candida krusei B2399 at 2 times MIC concentration after 1 hr by hot-phenol extraction based Northern blotting; format: functional, organism-based
Method in brief: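 Logarithmically grown C. krusei B2399 was exposed to azole for 60 min (2x MIC for VRC, MCZ and ITC; 1x MIC for FLC) alongside an untreated control. Total RNA was extracted with hot phenol, and 10 µg was run on 1.2% denaturing agarose. It was Northern blotted and probed with a radiolabeled ERG11 fragment. ACT1 mRNA served as internal control, with EtBr-stained rRNA showing loading.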

[17] = system: Pichia kudriavzevii; test: Antimicrobial activity against Candida krusei IFO0011 after 48 hrs by liquid microdilution assay; format: functional; settings: IFO0011, 48 h; method in brief: as §3
[18] = system: Saccharomyces cerevisiae; test: Antimicrobial activity against Saccharomyces cerevisiae isolate ADdelta overexpressing Abc1p after 48 hrs by liquid microdilution assay; format: functional; method in brief: as §3
[19] = system: Pichia kudriavzevii; test: Antimicrobial activity against Candida krusei NZCDC 90.147 after 48 hrs by CLSI method; format: functional; method in brief: as §2
[20] = system: Saccharomyces cerevisiae; test: Antimicrobial activity against Saccharomyces cerevisiae isolate ADdelta overexpressing Candida krusei ERG11g after 48 hrs by liquid microdilution assay; format: functional; method in brief: as §3
[21] = system: Pichia kudriavzevii; test: Antimicrobial activity against Candida krusei NZCDC 89.021 after 48 hrs by CLSI method; format: functional; settings: NZCDC 89.021, 48 h; method in brief: as §2
[22] = system: Saccharomyces cerevisiae; test: Antimicrobial activity against Saccharomyces cerevisiae isolate ADdelta overexpressing Saccharomyces cerevisiae ERG11 after 48 hrs by liquid microdilution assay; format: functional; method in brief: as §3
[23] = system: Pichia kudriavzevii; test: Antimicrobial activity against Candida krusei NZCDC 89.102 after 48 hrs by CLSI method; format: functional; method in brief: as §2
[24] = system: Saccharomyces cerevisiae; test: Fold resistant, ratio of MIC for Saccharomyces cerevisiae isolate ADdelta overexpressing Candida albicans ERG11A to MIC for Saccharomyces cerevisiae isolate ADdelta overexpressing Abc1p; format: functional; method in brief: as §5
[25] = system: Saccharomyces cerevisiae; test: Fold resistant, ratio of MIC for Saccharomyces cerevisiae isolate ADdelta overexpressing Saccharomyces cerevisiae ERG11 to MIC for Saccharomyces cerevisiae isolate ADdelta overexpressing Abc1p; format: functional; method in brief: as §5
[26] = target: ATP binding cassette transporter Abc1p (Issatchenkia orientalis) (UniProt Q09GQ4); test: Inhibition of Candida krusei ABC1 expressed in Saccharomyces cerevisiae isolate ADdelta at 0.28 nM; settings: Pichia kudriavzevii
[27] = target: ATP binding cassette transporter Abc1p (Issatchenkia orientalis) (UniProt Q09GQ4); test: Inhibition of Candida krusei ABC1 expressed in Saccharomyces cerevisiae isolate ADdelta at 0.026 nM; settings: Pichia kudriavzevii; method in brief: as §1
[28] = target: ATP binding cassette transporter Abc1p (Issatchenkia orientalis) (UniProt Q09GQ4); test: Inhibition of Candida krusei ABC1 expressed in Saccharomyces cerevisiae isolate ADdelta at 22 nM; settings: Pichia kudriavzevii

Compound: CCC(C)n1ncn(-c2ccc(N3CCN(c4ccc(OCC5COC(Cn6cncn6)(c6ccc(Cl)cc6Cl)O5)cc4)CC3)cc2)c1=O (stereo unspecified) [ITRACONAZOLE]
- Activity [1]: inactive
- MIC [2]: 0.25 µg/mL (≈ 0.354 µM)
- MIC [3]: 0.063 µg/mL (≈ 0.0893 µM)
- fractional inhibitory concentration index (FICI) [4]: 0.104
- ratio [5]: 128
- MIC [6]: 0.125 µg/mL (≈ 0.177 µM)
- MIC [7]: 0.25 µg/mL (≈ 0.354 µM)
- ratio [8]: 2
- MIC [9]: 2 µg/mL (≈ 2.83 µM)
- fractional inhibitory concentration index (FICI) [10]: 0.298
- MIC [11]: 0.5 µg/mL (≈ 0.709 µM)
- MIC [12]: 0.125 µg/mL (≈ 0.177 µM)
- MIC [13]: 1 µg/mL (≈ 1.42 µM)
- MIC [14]: 1 µg/mL (≈ 1.42 µM)
- MIC [15]: 1 µg/mL (≈ 1.42 µM)
- Activity [16]: Active
- MIC [17]: 1 µg/mL (≈ 1.42 µM)
- MIC [18]: 0.031 µg/mL (≈ 0.0439 µM)
- MIC [19]: 0.25 µg/mL (≈ 0.354 µM)
- MIC [20]: 4 µg/mL (≈ 5.67 µM)
- MIC [21]: 0.25 µg/mL (≈ 0.354 µM)
- MIC [22]: 0.25 µg/mL (≈ 0.354 µM)
- MIC [23]: 0.25 µg/mL (≈ 0.354 µM)
- ratio [24]: 4
- ratio [25]: 8

Compound: CC(=O)N1CCN(c2ccc(OCC3COC(Cn4ccnc4)(c4ccc(Cl)cc4Cl)O3)cc2)CC1 (stereo unspecified) [KETOCONAZOLE]
- MIC [2]: 0.5 µg/mL (≈ 0.941 µM)
- MIC [3]: 0.063 µg/mL (≈ 0.119 µM)
- Activity [26]: inactive
- ratio [5]: 64
- MIC [6]: 0.5 µg/mL (≈ 0.941 µM)
- MIC [7]: 1 µg/mL (≈ 1.88 µM)
- ratio [8]: 2
- MIC [9]: 4 µg/mL (≈ 7.53 µM)
- MIC [11]: 2 µg/mL (≈ 3.76 µM)
- MIC [12]: 0.125 µg/mL (≈ 0.235 µM)
- MIC [13]: 2 µg/mL (≈ 3.76 µM)
- MIC [14]: 4 µg/mL (≈ 7.53 µM)
- MIC [15]: 4 µg/mL (≈ 7.53 µM)
- MIC [17]: 2 µg/mL (≈ 3.76 µM)
- MIC [18]: 0.031 µg/mL (≈ 0.0583 µM)
- MIC [19]: 1 µg/mL (≈ 1.88 µM)
- MIC [20]: 2 µg/mL (≈ 3.76 µM)
- MIC [21]: 0.5 µg/mL (≈ 0.941 µM)
- MIC [22]: 0.063 µg/mL (≈ 0.119 µM)
- MIC [23]: 0.5 µg/mL (≈ 0.941 µM)
- ratio [24]: 4
- ratio [25]: 2

Compound: Clc1ccc(COC(Cn2ccnc2)c2ccc(Cl)cc2Cl)c(Cl)c1 (stereo unspecified) [MICONAZOLE]
- MIC [2]: 4 µg/mL (≈ 9.61 µM)
- MIC [3]: 0.125 µg/mL (≈ 0.3 µM)
- ratio [5]: 64
- MIC [6]: 2 µg/mL (≈ 4.81 µM)
- MIC [7]: 4 µg/mL (≈ 9.61 µM)
- ratio [8]: 16
- MIC [9]: 4 µg/mL (≈ 9.61 µM)
- MIC [11]: 2 µg/mL (≈ 4.81 µM)
- MIC [12]: 0.063 µg/mL (≈ 0.151 µM)
- MIC [13]: 4 µg/mL (≈ 9.61 µM)
- MIC [15]: 4 µg/mL (≈ 9.61 µM)
- Activity [16]: Active
- MIC [18]: 0.0078 µg/mL (≈ 0.0187 µM)
- MIC [19]: 4 µg/mL (≈ 9.61 µM)
- Activity [27]: inactive
- MIC [20]: 0.5 µg/mL (≈ 1.2 µM)
- MIC [21]: 2 µg/mL (≈ 4.81 µM)
- MIC [22]: 0.031 µg/mL (≈ 0.0745 µM)
- MIC [23]: 2 µg/mL (≈ 4.81 µM)
- ratio [24]: 8
- ratio [25]: 4

Compound: C[C@@H](c1ncncc1F)[C@](O)(Cn1cncn1)c1ccc(F)cc1F [VORICONAZOLE]
- MIC [2]: 0.5 µg/mL (≈ 1.43 µM)
- MIC [3]: 0.063 µg/mL (≈ 0.18 µM)
- ratio [5]: 64
- MIC [6]: 0.5 µg/mL (≈ 1.43 µM)
- MIC [7]: 1 µg/mL (≈ 2.86 µM)
- ratio [8]: 8
- MIC [9]: 2 µg/mL (≈ 5.73 µM)
- MIC [11]: 1 µg/mL (≈ 2.86 µM)
- MIC [12]: 0.031 µg/mL (≈ 0.0887 µM)
- MIC [13]: 1 µg/mL (≈ 2.86 µM)
- MIC [14]: 2 µg/mL (≈ 5.73 µM)
- MIC [15]: 2 µg/mL (≈ 5.73 µM)
- Activity [16]: Active
- MIC [17]: 1 µg/mL (≈ 2.86 µM)
- MIC [18]: 0.0078 µg/mL (≈ 0.0223 µM)
- MIC [19]: 1 µg/mL (≈ 2.86 µM)
- MIC [20]: 0.5 µg/mL (≈ 1.43 µM)
- MIC [21]: 0.5 µg/mL (≈ 1.43 µM)
- MIC [22]: 0.063 µg/mL (≈ 0.18 µM)
- MIC [23]: 0.5 µg/mL (≈ 1.43 µM)
- ratio [24]: 4
- ratio [25]: 8

Compound: NYSTATIN
- Activity [28]: inactive
